# Shown are actives, neighbours in structure and some others; about 1.3% of the full set was active somewhere.
# LEDGF integ inh: blocks HIV-1 LEDGF/p75-dependent DNA integration; inhibition, % at 3.7 µM; AID 743269; TR-FRET IN-LEDGF/p75 DNA integration, Eu/Cy5; actives 0.64% (n = 370,000);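 active means inhibition above the screen-wide mean plus 3 SD, cut at about 13% in these data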;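 further: signal is the Cy5 over europium emission ratio at 671 and 618 nm; 0% = plate median of compound wells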
# NSD2 HMT inh: NSD2 (human) methyltransferase inhibition; NSD2 peptide methylation, AlphaScreen, 120 min; inhibition, % at 12.5 µM; actives 0.54% (n = 310,000); in the data active means inhibition above about 50%
# UCH37 inh: human UCH37 deubiquitinating enzyme inhibition; Q9Y5K5; purified proteasome/UCH37, Ub-AMC cleavage fluorescence; inhibition, % (test concentration not listed); actives 0.33% (n = 330,000); AID 588478;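 active means mean inhibition over replicate wells above about 20%, limit read from the data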;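 further: 0% = compound-free wells with enzyme and 100% = wells lacking proteasome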
# Target sequence (Q9Y5K5 whole entry, looked up): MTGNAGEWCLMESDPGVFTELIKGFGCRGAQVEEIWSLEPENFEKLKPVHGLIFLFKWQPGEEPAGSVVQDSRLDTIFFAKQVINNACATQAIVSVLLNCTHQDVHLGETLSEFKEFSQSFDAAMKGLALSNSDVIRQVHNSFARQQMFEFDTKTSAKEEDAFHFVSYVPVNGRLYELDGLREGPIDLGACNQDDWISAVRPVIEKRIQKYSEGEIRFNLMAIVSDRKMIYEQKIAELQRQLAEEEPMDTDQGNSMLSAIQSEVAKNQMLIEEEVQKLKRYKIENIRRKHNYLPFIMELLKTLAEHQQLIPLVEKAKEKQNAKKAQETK
#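 Material: human UCH37 enzyme supplied as purified proteasome complex. Measure: % inhibition of Ub-AMC cleavage fluorescence. Medium: pH 7.4 Tris-HCl (50 mM) with ovalbumin, ATP-MgCl2, DTT. Times: 30 min preincubation with enzyme, 25 min cleavage at room temperature. Detection: AMC fluorescence intensity at 355/460 nm.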
# CASP6 VEID inh: blocks human caspase-6 cleavage activity; P55212; purified caspase-6, Z-VEID-R110 cleavage fluorescence; inhibition, % at 12.5 µM; actives 0.53% (n = 350,000); AID 686996;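 active means mean inhibition across replicates at least about 35%, with every replicate also reaching that limit, limit read from the data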;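 further: 0% = median of neutral control wells and 100% = no fluorescence left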
# Target sequence (P55212 24-179 limits assumed): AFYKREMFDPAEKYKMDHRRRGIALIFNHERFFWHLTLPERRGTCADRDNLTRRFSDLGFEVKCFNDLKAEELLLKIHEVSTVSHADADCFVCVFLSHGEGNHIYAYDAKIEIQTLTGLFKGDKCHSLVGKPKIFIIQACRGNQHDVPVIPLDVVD
# Target sequence (P55212 194-293 limits assumed): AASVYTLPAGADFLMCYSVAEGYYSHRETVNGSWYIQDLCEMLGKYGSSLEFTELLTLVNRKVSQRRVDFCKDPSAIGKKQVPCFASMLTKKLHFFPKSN
# TDP2 inh: TDP2 (human) inhibition, absorbance primary screen; actives 0.34% (n = 370,000); recombinant TDP2, T5PNP hydrolysis, p-nitrophenol absorbance 415 nm; AID 720702; O95551; inhibition, % at 12.8 µM;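 active means inhibition above the mean of all tested compounds plus 3 SD, set per campaign, cut at about 25% in these data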;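 further: 0% = DMSO with enzyme and 100% = buffer with substrate but no TDP2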
#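 System – recombinant human TDP2 · Quantity – TDP2 enzyme at 120 nM final · Doses – single concentration, 12.8 µM nominal, with 1% DMSO · Incubation – 2 h at 37 °C · Measured by – epi absorbance of p-nitrophenol freed from T5PNP by hydrolysis · Read-out – % inhibition relative to enzyme-containing and enzyme-free wells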
# Numbers without * were called inactive; nt = no result shown.
SMILES,LEDGF integ inh,NSD2 HMT inh,UCH37 inh,CASP6 VEID inh,TDP2 inh
COc1cc2c(cc1OC)-c1cc(Nc3ccc(C(=O)O)cc3)nc(=O)n1CC2,0,2,-73,41*,-1
CC(=NNC(=O)c1ccccc1O)C1CC1,nt,nt,-101,nt,nt
CCOCCCNC(=O)C1CCN(S(=O)(=O)c2ccc3nc4c(c(C(=O)O)c3c2)CCCCC4)CC1,3,6,4,1,8
Nc1c(S(=O)(=O)O)cc(NC(=O)c2ccccc2)c2c1C(=O)c1ccccc1C2=O,nt,nt,33*,9,nt
Cc1ccc(C=NNC(=O)c2ccc(Cn3cc([N+](=O)[O-])cn3)o2)cc1,nt,nt,3,nt,nt
CC1CN(S(=O)(=O)c2cc(C(=O)NCCC3=CCCCC3)ccc2Cl)CC(C)O1 (configuration not stated),-3,0,5,-2,9
Cc1ccc(C)c2[nH]c(=O)c(CN(Cc3ccc4c(c3)OCO4)Cc3nnnn3Cc3ccco3)cc12,18*,2,-4,nt,-2
O=C(Nc1nc(-c2ccco2)c(-c2ccco2)s1)c1c(F)cccc1Cl,48*,5,-3,75*,4
O=C(NCCc1ccccc1)c1cccc2c(-c3ccc(F)c(F)c3)coc12,-1,0,nt,45*,-4
O=[N+]([O-])c1cccc(S(=O)(=O)NN=Cc2ccc(O)cc2)c1,nt,nt,3,nt,nt
O=C1C=C(Nc2cccc3cccnc23)c2ccccc2C1=O,5,104*,nt,29,19
CN1C=C/C(=C\c2cc[n+](C)c3ccccc23)c2ccccc21,2,nt,4,-2,28*
CCOc1ccc(S(=O)(=O)Nc2cccc(C(=O)N(C)CC(=O)Nc3cccc(OC)c3)c2)cc1,-7,-8,0,-147,4
CNC(=O)COC(=O)c1cc(-c2ccco2)nc2ccccc12,16*,2,-234,34,2
O=C1N/C(=C/c2cccn2-c2ccc(F)cc2)C(=O)N1Cc1ccccc1,3,0,-53,nt,3
Cc1ccc(S(=O)(=O)Cc2ccc(C(=O)O)o2)cc1,8,40,-1,52*,-5
O=C(NN=Cc1cccnc1)NC12CC3CC(CC(C3)C1)C2,nt,nt,6,nt,nt
C#CCOCCOCCOCCNc1nc(N2CCOCC2)nc(N2CCN(C(=O)[C@H](Cc3cc4ccccc4[nH]3)n3cc([C@@H](N)Cc4ccc(O)cc4)nn3)CC2)n1,-1,nt,23*,-7,-5
Cc1nc2c(-c3ccc(F)cc3)cnn2c2c1CCC2,2,-5,-217,56*,-2
CCCCCCCCCc1conc1C(=O)/C=C/c1ccco1,2,nt,nt,67*,1
O=C(c1ccccc1NS(=O)(=O)c1ccc([N+](=O)[O-])cc1[N+](=O)[O-])N1O[C@@H]2C=C[C@H]1C2,4,nt,-13,37*,4
O=c1[nH]c(=O)n(Cc2ccccc2)c2nc(-c3ccco3)cc(C(F)(F)F)c12,1,nt,-96,nt,3
Cc1cccc(NN=Cc2ccncc2)c1,nt,nt,12,nt,nt
O=[N+]([O-])c1ccccc1/C=C/C=Nn1c(-c2cc(-c3ccccc3)n[nH]2)n[nH]c1=S,nt,nt,6,nt,nt
O=C(O)COc1ccc(C=NNC(=O)COc2nsnc2N2CCOCC2)cc1,nt,nt,4,nt,nt
SMILES,LEDGF integ inh,NSD2 HMT inh,UCH37 inh,CASP6 VEID inh,TDP2 inh
Cc1nc2ccc(NS(=O)(=O)c3c(F)cc(F)cc3Br)cc2s1,1,2,0,40*,2
O=C(N/N=C/c1ccccc1Cl)C1CC1,-3,-2,nt,1,12
CCOC(=O)[C@@H]1[C@H]2COc3ccc(Br)cc3[C@@H]2N2C(=O)N(c3ccc(F)cc3)C(=O)[C@@]12C,2,nt,20*,0,1
CCOC(=O)c1ccc2c(c1)C1C=CCC1C(C(=O)O)N2 (configuration not stated),nt,nt,13,nt,nt
Cn1c(SCC(=O)c2cc(Cl)c(Cl)s2)nnc1-c1ccco1,0,-4,nt,52*,5
O=C(COC(=O)c1c2c(nc3ccccc13)/C(=C/c1cccc([N+](=O)[O-])c1)CCC2)NC1CCS(=O)(=O)C1 (configuration not stated),0,-1,3,nt,-1
O=C(O)COc1ccccc1/C=N/NC(=O)CSc1nnc(SCc2cccc3ccccc23)s1,-1,8,nt,37*,13
O=C(O)c1cccc(Nc2ccc([N+](=O)[O-])c3nonc23)c1,-6,7,24*,9,-6
CC(=O)OCC1=C(C(=O)O)N2C(=O)C(NC(=O)c3ccc(COc4c(C)cccc4Cl)o3)C2SC1 (configuration not stated),-3,nt,5,40*,-5
C[C@H]1CN([C@@H](C)CO)S(=O)(=O)c2ccc(C#CCN(C)C)cc2O[C@@H]1CN(C)Cc1ccc2c(c1)OCO2,nt,nt,nt,1,nt
Cc1ccc(Nc2nc(NN=Cc3ccc4c(c3)OCO4)nc(N3CCOCC3)n2)cc1,nt,nt,2,nt,nt
C[N+](C)(C)CCCCCCC(=O)C=NO,nt,nt,0,nt,nt
C=C(C)C(=O)Nc1cccc(C2=NOC3(C2)C[C@H](C(N)=O)N(C(=O)c2ccccc2C(=O)c2ccccc2)C3)c1 (some centres not stated),12,nt,3,63*,-6
CNCc1ccccc1Sc1cc(O)ccc1O,5,50,4,nt,13
Nc1nonc1-n1nnc(C(=O)NN=Cc2ccc(Cl)cc2)c1-c1ccc2c(c1)OCO2,nt,nt,1,nt,nt
CCCCNC(=O)CCCCC(=O)NN=Cc1cccc(Cl)c1,nt,nt,5,nt,nt
CCCCN(C(=O)c1cccc(-n2cccc2)c1)c1c(N)n(CCCC)c(=O)[nH]c1=O,27*,3,-5,43*,3
COc1cccc(C=NNC(=O)c2ccc3nc[nH]c3c2)c1,nt,nt,7,nt,nt
Cc1ccc(NC(=S)NN=C2CC3CC=CC23)c(C)c1 (configuration not stated),nt,nt,9,nt,nt
Cc1cc(NC(=O)CCC(=O)N(CC(=O)NCC2CCCO2)c2cccc(F)c2)no1 (configuration not stated),41*,0,-3,2,-8
O=C(O)CC1S/C(=N/N=C/c2ccccn2)NC1=O (configuration not stated),-1,1,nt,-2,-9
Cc1ccc(-c2c(C(=O)NN=Cc3ccoc3)nnn2-c2nonc2N)cc1,nt,nt,2,nt,nt
Cc1nc2ccc(Br)cn2c1C(=O)NN=Cc1ccccc1[N+](=O)[O-],nt,nt,6,nt,nt
COC(=O)c1cccc(NS(=O)(=O)c2cccs2)c1C,-1,nt,1,1,-6
COc1ccc(C(=O)/C=C/c2ccc(OCc3ccccc3)cc2)cc1CSCC(=O)O,3,35,-30,44*,3
O=C(CSc1cn(CCNC(=O)c2ccccc2F)c2ccccc12)NCC1CCCO1 (configuration not stated),1,4,-1,-1,19
CCCN1CCCc2cc(CN)ccc21,35*,nt,-17,nt,66*
N=c1c2c(-c3ccccc3)c(-c3ccccc3)n(Cc3ccccc3)c2ncn1CCCn1ccnc1,2,-1,24*,nt,-2
